One experiment concerns HIV integrase. Conditions: previous study; cited from earlier work.
For experiment [1], the system named is HIV-1 NL4.3. In words: Inhibition of HIV infection in CEM-GFP cells-based assay. In kind it is cell-based. The method, boiled down: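 CEM-GFP cells (CD4+ T-lymphocytic line, GFP under HIV-1 LTR) were infected with HIV-1 NL4.3 at MOI 0.05. They were then plated at 2.0 × 10^5/well with varying test compound concentrations for up to 8 days. AZT served as positive control and solvents as negative controls. Cell lysates were read for GFP fluorescence (ex 485/em 520 nm). % inhibition was taken versus untreated infected cells, and IC50 was obtained by nonlinear curve fitting.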

Experiment [2] concerns HIV-1 NL4.3. In words: Inhibition of HIV infection in TZM-bl cells-based assay. In kind it is cell-based. The method, boiled down:
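TZM-bl cells (HeLa-derived, CD4/CCR5/CXCR4, LTR-driven luciferase) were seeded at 4 × 10^4/well overnight. HIV-1 NL4.3 (MOI 0.05) was pretreated with test compound for 1 h at 37°C, added to cells in duplicate for 4 h, then washed off with cold PBS. Cells were cultured 48 h in fresh medium with compound, lysed by freeze-thaw and read for luciferase. AZT served as positive control. % inhibition was taken versus untreated infected cells; IC50 by nonlinear fit.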

Another experiment concerns the target HIV-1 protease (Human immunodeficiency virus type 1 group M subtype B, UniProt P04585). Kind of experiment: Protease assay. In kind it is biochemical. The note with it: reference control saquinavir 1 μM. The method, boiled down: (§1)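 Enzyme inhibition was measured with a commercial kit for each enzyme, following the manufacturer's instructions. Inhibition values are mean ± SEM of three independent experiments.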

In a further experiment the target is HIV-1 integrase (Human immunodeficiency virus type 1 group M subtype B, UniProt P04585). Kind of experiment: Integrase assay. In kind it is biochemical. The note with it: tested upto 50 μg/ml; positive control sodium azide; data not shown. The method, boiled down: as §1
For the next experiment, the system named is HIV. Conditions: from other plant sources; cited from earlier work.
Another experiment concerns the target HIV-1 RT (Human immunodeficiency virus type 1 group M subtype B, UniProt P04585). Kind of experiment: Reverse transcriptase assay. In kind it is biochemical. Conditions: reference control nevirapine 1 μM. The method, boiled down:
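HIV-1 reverse transcriptase inhibition was measured with a commercial RT assay kit following the manufacturer's protocol. Data are mean ± SEM of three independent experiments.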

As to `O=c1oc2c(O)c(O)cc3c(=O)oc4c(O)c(O)cc1c4c23` [Ellagic acid (G), ellagic acid], the “HIV integrase inhibitory activity (in words)” value in the experiment with HIV integrase is on record as “shown to have HIV integrase inhibitory activity”. For the same compound, the “anti-HIV activity (in words)” value with HIV-1 NL4.3 [1] was “consistent anti-HIV activity”; in the experiment on HIV-1 NL4.3 [2], “consistent anti-HIV activity”; with HIV, “reported for their anti-HIV activity”. Besides, the “inhibition of HIV-1 protease activity (in words)” value against HIV-1 protease (listed as ellagic acid) is listed as “inhibited the HIV-1 protease activity”; against HIV-1 protease (listed as ellagic acid (compound G)) it was “dose-dependent inhibition”. On HIV-1 integrase, the “inhibition of HIV-1 integrase activity (in words)” value is reported as “did not show any significant inhibition”.
As to `O=C(O)c1cc(O)c(O)c(O)c1` [Gallic acid (F), gallic acid], the results for the “anti-HIV activity (in words)” value in the experiment on HIV-1 NL4.3 [1], with HIV-1 NL4.3 [2] and in the experiment on HIV were “potent anti-HIV activity”, “potent anti-HIV activity” and “reported for their anti-HIV activity”, respectively. Further, the “inhibition of HIV-1 RT activity (in words)” value at HIV-1 RT is reported as “dose dependent inhibition”. For the same compound, the “inhibition of HIV-1 integrase activity (in words)” value against HIV-1 integrase is recorded as “did not show any significant inhibition”.
For `C[C@@H]1O[C@@H](OC[C@H]2O[C@@H](Oc3c(-c4ccc(O)c(O)c4)oc4cc(O)cc(O)c4c3=O)[C@H](O)[C@@H](O)[C@@H]2O)[C@H](O)[C@H](O)[C@H]1O` [Rutin (E), rutin], the “anti-HIV activity (in words)” value in the experiment on HIV-1 NL4.3 [1] and with HIV-1 NL4.3 [2] was “did not show any significant anti-HIV activity” each time.

These data come from paper PMC3705663 (The Indian Journal of Medical Research, 2013).
